≈ marks a conversion by molar mass, not a printed value.
Legend:
Assay type in all cases: functional, cell-based
P388 = experiment: Antitumor activity against mouse P388 cells
In short: (§1)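 Cells from four lines (P-388, A-549, HT-29, MEL-28) were tested in parallel with reference standards. Activity was read out as IC50 in […], using a previously published antitumor assay protocol.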

[1] = Antitumor activity against human SK MEL28 cells; conditions: SK-MEL-28; in short: as §1
HT-29 = experiment: Antitumor activity against human HT-29 cells; in short: as §1
A549 = experiment: Antitumor activity against human A549 cells; in short: as §1

Structure (SMILES) | IC50 (P388) [µg/mL] | IC50 [1] [µg/mL] | IC50 (HT-29) [µg/mL] | IC50 (A549) [µg/mL]
CC1(C)CCC[C@]2(C)[C@@H]3C(=CO[C@@H]3O)CC[C@@H]12 | 0.5 (≈ 2.12 µM) | 1 (≈ 4.23 µM) | 1 (≈ 4.23 µM) | 0.5 (≈ 2.12 µM)
COc1cccc2c1C(=O)c1c(O)c3c(c(O)c1C2=O)C[C@@](O)(C(=O)CO)C[C@@H]3O[C@H]1C[C@H](N)[C@H](O)[C@H](C)O1.Cl [DOXORUBICIN HYDROCHLORIDE] | 0.1 | 0.5 | 0.5 | 0.025
O=c1[nH]cc(F)c(=O)[nH]1 [FLUOROURACIL] | 0.02 (≈ 0.154 µM) | 0.1 (≈ 0.769 µM) | 0.1 (≈ 0.769 µM) | 0.1 (≈ 0.769 µM)
CN(Cc1cnc2nc(N)nc(N)c2n1)c1ccc(C(=O)N[C@@H](CCC(=O)O)C(=O)O)cc1 [METHOTREXATE] | 0.002 (≈ 0.0044 µM) | 0.01 (≈ 0.022 µM) | 0.01 (≈ 0.022 µM) | 0.005 (≈ 0.011 µM)
CC1(C)CCC[C@]2(C)[C@@H](C=O)C(C=O)=CC[C@@H]12 [POLYGODIAL] | 1.2 (≈ 5.12 µM) | 2.5 (≈ 10.7 µM) | 2.5 (≈ 10.7 µM) | 2.5 (≈ 10.7 µM)

From ChEMBL document CHEMBL1144135, “Synthesis of 11,12-epoxydrim-8,12-en-11-ol, 11,12-diacetoxydrimane, and warburganal from (-)-sclareol” (J Nat Prod, 1999)
